What was measured:
[1] = molecular target: T1, Aromatase (Homo sapiens, UniProt P11511); assay: Inhibition of recombinant human aromatase at 100 uM preincubated for 10 mins followed by substrate and beta-NADP+ addition and measured for 60 mins by fluorescence method; conditions: 1 h
T1 sequence (P11511 whole entry): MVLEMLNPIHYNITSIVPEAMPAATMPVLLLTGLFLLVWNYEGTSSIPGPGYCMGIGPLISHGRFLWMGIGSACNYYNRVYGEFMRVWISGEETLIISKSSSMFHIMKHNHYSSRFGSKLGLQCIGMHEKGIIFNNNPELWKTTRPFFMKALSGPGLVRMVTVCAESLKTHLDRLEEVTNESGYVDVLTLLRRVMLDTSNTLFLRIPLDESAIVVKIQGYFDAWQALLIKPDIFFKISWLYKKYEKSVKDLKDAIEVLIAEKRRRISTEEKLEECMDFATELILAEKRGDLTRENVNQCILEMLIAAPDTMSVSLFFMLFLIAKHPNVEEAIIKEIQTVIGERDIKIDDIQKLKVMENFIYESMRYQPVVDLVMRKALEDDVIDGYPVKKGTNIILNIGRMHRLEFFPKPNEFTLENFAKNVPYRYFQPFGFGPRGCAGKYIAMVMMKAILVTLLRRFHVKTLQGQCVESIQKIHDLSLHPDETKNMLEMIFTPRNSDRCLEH
Method in brief: (§1)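 Single-concentration screen of recombinant human aromatase with an NADPH-generating system, at 100 and 200 µM inhibitor, DMSO ≤0.25% (v/v) final. Mix preincubated 10 min at 37°C, then fluorogenic substrate plus β-NADP+ added. Fluorescence read at 488/527 nm over 60 min. % inhibition taken from the RFU ratio of control to test, in triplicate.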

[2] = molecular target: T1, Aromatase; assay: Inhibition of recombinant human aromatase at 200 uM preincubated for 10 mins followed by substrate and beta-NADP+ addition and measured for 60 mins by fluorescence method; conditions: 1 h; method in brief: as §1
[3] = molecular target: T1, Aromatase; assay: Mixed type inhibition of recombinant human aromatase assessed as Vmax preincubated for 10 min followed by different substrate concentration and beta-NADP+ addition measured for 60 mins by fluorescence method based Michaelis-menten analysis (reference value: 93.3 +/- 1.3 /ms); conditions: 1 h
[4] = molecular target: T1, Aromatase; assay: Inhibition of recombinant human aromatase preincubated for 10 mins followed by substrate and beta-NADP+ addition and measured for 60 mins by fluorescence method
[5] = system: MCF7; assay: Growth inhibition of human MCF7 cells incubated for 72 hrs by cell counting based method; format: functional; conditions: MCF7, 72 h
Method in brief: (§2)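 MCF-7 (ER+) and MDA-MB-231 (ER−) cells from ATCC, seeded at 50000 cells/well in triplicate. After 24 h, exposed for 72 h to graded concentrations, up to 200 µM. Cells trypsinized and counted electronically. Means of three independent experiments, each in triplicate, used for dose-response curves and GI50.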

[6] = molecular target: T1, Aromatase; assay: Mixed type inhibition of recombinant human aromatase assessed as substrate Vmax preincubated for 10 mins followed by different substrate concentration and beta-NADP+ addition and measured for 60 mins by fluorescence method based Cornish-Bowden direct linear analysis (reference value: 91.5 /ms); conditions: 1 h
[7] = system: MDA-MB-231; assay: Growth inhibition of human MDA-MB-231 cells incubated for 72 hrs by cell counting based method; format: functional; conditions: MDA-MB-231, 72 h; method in brief: as §2
[8] = molecular target: T1, Aromatase; assay: Inhibition of recombinant human aromatase at 1 uM preincubated for 10 mins followed by substrate and beta-NADP+ addition and measured for 60 mins by fluorescence method; conditions: 1 h, read-out: INH

inhibition at 100 µM [1] [%]	inhibition at 200 µM [2] [%]	Vmax [3] [U/ms]	IC50 [4] [µM]	GI50 [5] [µM]	Vmax [6] [U/ms]	GI50 [7] [µM]	inhibition at 1 µM [8] [%]	Structure (SMILES)
4	19							COc1ccc([C@@H](O)CNC(=O)N[C@@H]2CCCCNC2=O)cc1
53	69	85.2	21.7	66.4	78.7	> 200		O=C(CCc1ccc(O)c(Cl)c1)NCc1csc(=O)[nH]1
86	97	79.3	95.3	22.1	60.6	16.2		COC(=O)c1ccc(NCC2=CC(=O)c3ccccc3C2=O)cc1
11	58		6.1					CC/C(=C(\c1ccc(O)cc1)c1ccc(OCCNC)cc1)c1ccccc1 [ENDOXIFEN]
2	6							CC[C@H](CO)N(Cc1ccccn1)C(=O)c1ccc(=O)[nH]c1
83	92	21.5	11	17.9	16.2	6.8		O=C1c2c(O)ccc(O)c2C(=O)c2c(NCCCO)ccc(NCCCO)c21
5	8							Cc1ccc(C(c2ccc(C)c(C)c2)C(O)C(O)C(O)C(O)CO)cc1C (configuration not stated)
3	3							O=C(NCc1cc[nH]c(=O)c1)c1ccc(COCC(F)(F)F)cc1
2	12							CCSC(C(O)C(O)C(O)C(O)CO)n1cnc2c(S)ncnc21 (configuration not stated)
11	10							OCC(O)C(O)C(O)C(c1ccc(Cl)cc1)c1ccc(Cl)cc1 (configuration not stated)
27	41							C[C@@H](NC(=O)c1ccc(=O)[nH]c1)c1ccc2[nH]c(=O)[nH]c2c1
0	0							CC(C)(C)NCC(O)COc1cccc2c1C[C@H](O)[C@H](O)C2 (some centres not stated) [NADOLOL]
4	3							NC(CCC(=O)O)C(=O)NC(Cc1c[nH]c2ccccc12)C(=O)O (configuration not stated)
79	88	19.3	5.1	21.3	15.1	58		CC[C@H](Nc1cc(C)nc(Nc2cccc(O)c2)n1)c1nccs1
46	56							O=C1c2c(O)cc(O)cc2O[C@H](c2ccc(O)c(O)c2)[C@H]1O [(+)-TAXIFOLIN]
0	3							O=c1cc(CO)oc([C@H](Nc2ccccn2)c2ccccc2O)c1O
8	8							Nc1nc(O)cc(NC(=S)Nc2ccc(C(=O)O)cc2)n1
				4.1		> 10	91	N#Cc1ccc(C(c2ccc(C#N)cc2)n2cncn2)cc1 [LETROZOLE]
39	62	64.6	20.9	> 200	50.7	> 200		N[C@@H]1CCN(Cc2cc(O)c3cc(F)ccc3n2)C[C@H]1O
10	13							O=C(C=Cc1ccc(O)c(O)c1)NCC(=O)NC(Cc1ccccc1)C(=O)O (configuration not stated)

— ChEMBL document CHEMBL4390658, “Rational design of allosteric modulators of the aromatase enzyme: An unprecedented therapeutic strategy to fight breast cancer” (Eur J Med Chem, 2019)
